Data: ChEMBL document CHEMBL4513216, “Probing the Open Global Health Chemical Diversity Library for Multistage-Active Starting Points for Next-Generation Antimalarials” (ACS Infect Dis, 2020)

Assay: Toxicity liver stage against HepG2, at 10uM
Assay type: cell-based
Design: test concentration 10 uM, cell line HepG2-A16-CD81EGFP
Conditions: human, HepG2-A16-CD81EGFP cells; read-out: INHIBITION
In short: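 Uninfected HepG2-A16-CD81EGFP cells, 3 × 10^3 per well, 1536-well, plated on prespotted compound at 10 μM final, parasite-free screening media added to match infected plates; puromycin 10 μM positive, DMSO 0.5% negative; run in parallel with 48 h PbLuc assay at 37 °C, 5% CO2; viability by CellTiter-Glo luminescence, normalized to controls.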

SMILES | cytotoxicity at 10 µM
O=c1[nH]c(NCCCO)nc2c1C1(CCCC1)Cc1ccccc1-2 | 8.79%
Cc1nn(C(=O)c2cccnc2)c(C)c1C | -8.62%
Cc1ccc(OCc2occc2C(=O)O)cc1 | -3.76%
CNC(=O)NC(=O)C(NCc1cccs1)c1ccccc1 (configuration not stated) | 6.75%
O=C(c1cc(Cl)c(Br)[nH]1)N1CCN(Cc2ccco2)CC1 | -55.7%
Cc1cc(=O)[nH]c(-n2nc(-c3ccccc3)cc2N)n1 | 5.71%
FC(F)(F)c1cccc(CN2CCOC[C@H](Oc3cccnc3)C2)c1 | 7.74%
CCN1Cc2cc3c(cc2NCCC1=O)OCO3 | -7.44%
Cc1ncc(CNC(C)(C)CO)c2cc(C(=O)c3ccc(Br)cc3)oc12 | 12.7%
COc1cc(NC(=O)C2CC(=O)N(c3cccc(Br)c3)C2)ncn1 (configuration not stated) | 33.4%
COCC(=O)N1CCC2(CCC2NS(=O)(=O)c2ccccc2)CC1 (configuration not stated) | 0.073%
O=C(c1ccc[nH]1)N1C[C@H](OCc2ccccn2)[C@H]2COC[C@H]21 | 0.238%
COc1ncc(C(=O)NCc2ccccc2)cn1 | -3.99%
CCCN1CCN(C(=O)Cn2nc(C(F)(F)F)c(Br)c2C2CC2)CC1 | 2.2%
CCn1ncc(-c2cc(C(F)F)nc3sc(C(N)=O)c(N)c23)c1C | 10.3%
Cc1c(Cl)cccc1NC(=O)N1CCN(Cc2ccccn2)CC1 | -5.55%
CCOC(=O)Cn1nnnc1-c1ccccc1 | 0.363%
OC1(Cn2ccc3ncccc32)CCN(Cc2cccs2)CC1 | -9.65%
CC(=O)N1C[C@@H](c2ccsc2)[C@@H]2CN(Cc3ccccc3C)CC[C@@H]21 | -5%
CCC(C)(C)NC(=O)C[S+]([O-])Cc1csc(C2CCCC2)n1 (configuration not stated) | -41.3%
O=C(CCn1cncn1)NCC1CCCC1 | -43.1%
Cn1cnnc1S(=O)(=O)Cc1cc(Cl)c2c(c1)OCCO2 | -44.7%

SMILES | cytotoxicity at 10 µM
N#Cc1ncn(Cc2c(F)cccc2Cl)n1 | -3.94%
N#CCCN(CC(=O)Nc1ccc(Br)cc1Cl)Cc1cccnc1 | 11%
N#Cc1cc(F)ccc1NCC1CCN(S(=O)(=O)C(F)F)CC1 | 18.4%
CCNC(=O)C(C)NC(=O)Nc1ccccc1SC(F)(F)F (configuration not stated) | -9.5%
COc1ccc(CNCc2c(C)nc3sc(C)cn23)c(OC)c1OC | -1.99%
CCOCCN1CCN(CCC(=O)N2CCCCC2)CC1 | -7.71%
Cc1cccn2c(=O)cc(CN3CCCC3Cn3cccn3)nc12 (configuration not stated) | -4.55%
Cc1ccc(C(=O)CN2C(=O)c3ccccc3CS2(=O)=O)c(C)c1 | 17.6%
CN(Cc1ccc(N(C)C)cc1)C(=O)CS(=O)(=O)c1ccc(Cl)cc1 | 22.2%
CCOc1cc(CN(C)CCC#N)ccc1OC(F)F | -5.81%
COc1ncccc1C(=O)NC1(c2cccc(F)c2)CCOCC1 | 10.9%
COc1cccc(N2CCN(CCC(=O)NC3CCCCC3)CC2)c1 | -5.64%
Cc1nc(C)n(CC2CN(CC(=O)Nc3ccncc3)CCO2)n1 (configuration not stated) | -0.654%
CCOC(C)C(=O)Nc1ccc(Sc2nncn2C)c(Cl)c1 (configuration not stated) | -1.37%
c1ccc(-n2nnnc2NCc2ccc3c(c2)OCO3)cc1 | 29.5%
Cc1[nH]ncc1C(C)NCc1ccc(F)cc1 (configuration not stated) | 3.28%
Cc1c(C(=O)N(CCN(C)C)Cc2ccccn2)oc2ccccc12 | 14.4%
CS(=O)(=O)c1cccc(C(=O)NCc2nc3cc(F)ccc3[nH]2)c1 | 12.2%
CCC(C)NC(=O)c1cccc(CNCc2csc(C(C)C)n2)c1 (configuration not stated) | 9.48%
OC1CCN(Cc2ccc(CNc3ncc(Cl)cc3F)cc2)CC1 | 9.96%
CCNC(=O)N(C)C1CCCc2nc(C)sc21 (configuration not stated) | 12.2%
CCC(CCO)NS(=O)(=O)c1ccc(Br)cn1 (configuration not stated) | 6.62%

SMILES | cytotoxicity at 10 µM
Cc1csc(C2(NCc3nc(-c4ccco4)oc3C)CCCC2)n1 | 7.2%
O=C(Cc1ccccc1F)NCC1CCN(CCN2CCOCC2)C1 (configuration not stated) | -47%
COc1ccc(-c2nnc(SC(C)C(=O)NCC(C)C)[nH]2)c(OC)c1 (configuration not stated) | 83.5%
CN1CCC2(C=C(C(=O)N(C)C)c3ccccc32)CC1 | -102%
Cc1csc([C@H]2C[C@@H]3CCN(Cc4cc(C)on4)C[C@H]3O2)n1 | -99.4%
Cn1ccnc1CN1CCC2(COCCN(S(=O)(=O)C3CC3)C2)C1 (configuration not stated) | 12.7%
CCC1=NC2(CCC(C(=O)Nc3ccc(C)nc3)CC2)C(=O)N1C (configuration not stated) | 8.79%
CC(=O)N1CCc2nc(-c3ccc(F)cc3)nc(NC(C)C)c2CC1 | -114%
CC(C)N(C)Cc1cn2c(n1)CN(C(=O)c1ccc[nH]1)CC2 | -73.2%
Cc1nc(CN2C[C@@H](CN3CCOCC3)[C@@H](CO)C2)c2ccccn12 | 0.363%
CCN(CC)C1CCN(c2ncnc3c2CCN(C(=O)C2CC2)C3)C1 (configuration not stated) | 1.52%
COc1ccc2cc(C3CN(C(=O)CN4CCCC4)CCO3)ccc2c1 (configuration not stated) | -6.88%
COc1cc2ncn(Cc3ncc[nH]3)c(=O)c2cc1OC | 5.56%
CCCn1cc(-c2cc(-c3cc(CC)n[nH]3)c(C#N)c(N)n2)c(C)n1 | -6.7%
CN(Cc1ccccc1)CC1(O)CCCN(CCC2CCCCC2)C1=O (configuration not stated) | -2.3%
O=C1CC2(CCN(c3nccc(-c4cc(C(=O)O)ccn4)n3)CC2)CN1 | 2.16%
CCN1CC(NC(=O)Nc2nc(C)n(C(C)C)n2)CC1=O (configuration not stated) | -5.58%
Cc1cc(N[C@H]2CCCN(Cc3ccccc3)C2)n2nc(C)cc2n1 | 1.53%
C[C@@H]1CCC[C@H](C)N1CC(=O)N1CCc2[nH]c(-c3ccccc3)nc2C1 | 4.02%
Cc1ccccc1C(=O)NC[C@@H]1CCN(C(=O)c2cscn2)C[C@H]1O | -52.2%
Cc1cnc(NC(=O)c2ccc(C3CCCN3CC(C)C)s2)s1 (configuration not stated) | 9.45%
Cc1ccc(NC(=O)CNC(C)CN2CCCCC2)c(F)c1 (configuration not stated) | -51.6%

SMILES | cytotoxicity at 10 µM
CSc1nnc(CC2CCN(C(=O)Cc3ccncc3)CC2)n1C | -46.7%
CC(C)N1CC2(CCCN(c3ccnc4ccccc34)C2)CCC1=O (configuration not stated) | 8.62%
CC(C)[C@@H]1CN(C(=O)C2(c3ccccc3)CCN(C)CC2)C[C@H]1C(=O)O | 8.73%
Cc1ccc(C(=O)N2CCCC(Cn3cc(C(C)(C)N)nn3)C2)s1 (configuration not stated) | -19.1%
COCCCN1C(=O)CC[C@H]2CN(c3ccnc4ccccc34)CC[C@H]21 | -3.63%
Cc1ccccc1N1CC(C)N(C(=O)CCn2cccn2)CC1=O (configuration not stated) | 10.1%
O=C(NCCN1CCOCC1)c1cc(COc2ccccc2F)[nH]n1 | 13.1%
COc1ccc(C)cc1-n1cnnc1CC1CCNCC1 | -11.4%
CC(=O)NCCC1CCN(c2nc(C(C)(C)C)nc3c2cnn3C)CC1 | -0.891%
CC/C=C(\C)CN1CCC(CNC(=O)c2c[nH]c(=O)c(Cl)c2)C1 (configuration not stated) | -13.2%
CCc1csc(CNC2CCN(Cc3ccccc3)C2)n1 (configuration not stated) | 4.82%
CCn1cc(CN2CCCC3(CCC(=O)N(CCC(C)C)C3)C2)cn1 (configuration not stated) | -4.73%
CN(C(=O)c1cccc(NCc2cccs2)c1)C(C1CC1)C1CC1 | 8.41%
CCCN1CCC(NC(=O)c2csc(C)c2C)CC1 | -137%
CC(Nc1ncnc2c1CCNC2)c1ccc(C(C)(C)C)cc1 (configuration not stated) | 28%
Cc1ccc(-c2cn[nH]c2C2CCCN(c3ccnc(C)n3)C2)cc1 (configuration not stated) | -1.78%
C[C@@H]1CN(C(=O)CCCN2CCOCC2)CC[C@@]1(O)C1CCC1 | -2.95%
O=C1NC2(CCN(C/C=C/c3ccccc3)CC2)CC1c1ccccc1 (configuration not stated) | -47.1%
Cc1cc2nc(C(C)C)cc(NCCNc3ncccc3C)n2n1 | 16.9%
CNc1cc(C(=O)N2CCCCC2CCn2ccnc2C)ccn1 (configuration not stated) | 1.85%
c1cnn(CC2CN(Cc3csc(C4CCCCC4)n3)CCO2)c1 (configuration not stated) | -6.37%
O=C1NCCN1C1CCN(CCOc2ccccc2F)CC1 | -3.63%

SMILES | cytotoxicity at 10 µM
Cc1cc(CN2CCCC2c2noc(C3CC3)n2)c2ccccc2n1 (configuration not stated) | 49.5%
CC(C)c1ncc2c(n1)CN(Cc1nc(-c3cccs3)no1)CC2 | -7.91%
Cc1cnn(C2CCCN(C(=O)CCc3nccs3)C2)c1 (configuration not stated) | -4.49%
CC(=O)N1CCCN(CC(C)(O)c2cccc(C(F)(F)F)c2)CC1 (configuration not stated) | -10.3%
CN(CC(=O)NC(Cc1ccsc1)c1cccnc1)Cc1cccnc1 (configuration not stated) | -4.04%
NC1CCc2nc(-c3cccnc3)nc(Nc3ccc(F)cc3)c2C1 (configuration not stated) | -10.5%
CC(C)NC(=O)[C@@H]1CC[C@@H]2[C@@H](CCN2Cc2cn(C)c3ccccc23)O1 | 9.49%
c1cnc(N2CC[C@@H](OCC3CC3)[C@@H]2Cc2cccnc2)nc1 | 3.26%
O=C(c1cscn1)N1CCO[C@H]2[C@@H](Oc3ccccn3)CC[C@@H]21 | -109%
Cc1ccc(CN2CCOCC3(C2)CN(c2ccc(C)s2)C(=O)CO3)o1 (configuration not stated) | 7.31%
CNC(=O)c1cc2c(nc1N(C)C)CCN(c1ncccn1)CC2 | -119%
O=C(c1ccc(F)cc1)N1CC[C@H]2[C@H]1CCN2CC1CCOCC1 | -76.4%
Cc1cccc(CN2CCC3(CCCN(Cc4cnn(C)c4)C3)C2)n1 (configuration not stated) | -113%
Cc1cccc(CN2CC[C@@H]3[C@@H]2CCN3C(=O)Cc2ccsc2)n1 | -107%
COc1cc(N2C[C@@H]3COC[C@]3(COCc3cccc(C)n3)C2)ncn1 | 12.4%
CN(C)C(=O)CO[C@@H]1CC[C@H]2[C@H]1OCCN2c1ncc(F)cn1 | 5.44%
Cc1ccc(CN2C[C@@H]3C[C@H](C(=O)Nc4cccnc4)[C@H](C2)O3)cc1 | -83.8%
O=C(Cc1ccncc1)N1C[C@H]2CC[C@@H](C1)N(Cc1ccccc1)C2=O | 5.79%
CC1(C)CC(n2cc3nc(N4CCCC4)[nH]cc-3c2=O)CC(C)(C)N1 | 9.46%
